RBBP9 inh: human RBBP9 hydrolase inhibition. recombinant RBBP9, FP-Rh probe fluorescence polarization. inhibition, % at 7.94 µM. 0.2% of 220,000 active. O75884;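 active means inhibition above the campaign mean of all tested compounds plus 3 SD, cut at about 14% in these data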;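 further: plate controls were DMSO wells with RBBP9 for no effect and wells lacking RBBP9 protein for full effect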
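Material: RBBP9 protein. Amount: RBBP9 at 2.5 µM in dispensed solution, before mixing. Schedule: 30 min then 45 min, 25 °C. Medium: Tris buffer pH 8.0, NaCl, Pluronic. Measured by: fluorescence polarization. Measure: percent inhibition from mP, scaled between DMSO and no-protein wells. Replication: one well per compound.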
Mcl1-Noxa inh: Mcl-1/Noxa interaction inhibition | TR-FRET Mcl-1/Noxa peptide binding, 2 h | 1.5% of 220,000 active | inhibition, % at 21.7 µM;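 active means compounds that cut the protein-peptide binding signal by more than 50% relative to plate controls in a single-dose test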;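 further: His-tagged Mcl-1 with rhodamine Noxa BH3 peptide and terbium anti-His antibody; 0% = Mcl-1 plus Noxa peptide wells and 100% = peptide-only wells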
Target sequence (Q07820 whole entry, looked up): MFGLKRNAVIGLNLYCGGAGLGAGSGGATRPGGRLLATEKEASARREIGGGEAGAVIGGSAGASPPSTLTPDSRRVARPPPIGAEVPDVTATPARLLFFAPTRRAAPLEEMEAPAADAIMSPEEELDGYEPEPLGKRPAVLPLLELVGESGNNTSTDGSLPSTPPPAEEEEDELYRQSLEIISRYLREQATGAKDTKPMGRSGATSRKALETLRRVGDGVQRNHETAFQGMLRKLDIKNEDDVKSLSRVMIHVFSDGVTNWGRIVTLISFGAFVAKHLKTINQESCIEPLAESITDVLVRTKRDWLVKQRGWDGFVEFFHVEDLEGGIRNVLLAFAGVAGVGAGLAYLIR
EBV gp42 inh: EBV gp42 inhibition | AID 1085 | Q1HVG2 | inhibition, % (tested at 21.74 µM) | Fluorescence polarization binding assay, mP read-out | 0.42% of 220,000 active; in the data active means inhibition above about 50%
Target sequence (Q1HVG2 whole entry, looked up): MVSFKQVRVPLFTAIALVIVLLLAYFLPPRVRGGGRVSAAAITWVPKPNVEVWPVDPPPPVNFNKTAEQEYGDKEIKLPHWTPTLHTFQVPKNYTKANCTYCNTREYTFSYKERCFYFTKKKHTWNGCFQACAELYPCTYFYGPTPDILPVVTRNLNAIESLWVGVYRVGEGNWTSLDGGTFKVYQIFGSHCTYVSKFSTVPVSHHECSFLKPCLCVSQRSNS
MCL1-BIM inh: MCL1-BIM-BH3 interaction inhibition (human). Q07820. GST-MCL1 / FITC-Bim-BH3 fluorescence polarization. inhibition, % at 10.9 µM. 0.68% of 320,000 active. AID 2057;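 active means inhibition above the mean inhibition of all tested compounds plus 3 SD, set per campaign, cut at about 40% in these data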;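 further: 0% = DMSO wells and 100% = unlabeled Bim-BH3 peptide control; higher means more loss of mP so more displacement of Bim peptide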
Bim-Mcl-1: disrupts Bim peptide binding to human Mcl-1. Bead-based flow cytometry, Bim peptide-Mcl-1 binding. inhibition, % at 10 µM. 0.1% of 190,000 active. AID 1009; in the data active means inhibition above about 40%;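 further: 0% = no compound tracer wells and 100% = peptide blocker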
Mcl1 Bid PPI: disrupts binding of human Mcl-1 to Bid peptide. 0.97% of 220,000 active. Q07820. TR-FRET Mcl-1/Bid-Dy647 peptide binding, 1536-well. inhibition, % at 21.7 µM;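 active means compounds that cut the binding signal by more than half at the single screening dose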;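 further: His-tagged Mcl-1 with europium anti-His antibody binding Bid BH3 peptide; 0% = Mcl-1 plus peptide wells and 100% = peptide-only wells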
RBBP9 confirm: human RBBP9 inhibition, confirmation. AID 1537. inhibition, % at 7.94 µM. 36% of 410 active. shares compounds with RBBP9 inh. recombinant RBBP9, FP-Rh probe fluorescence polarization;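 active means inhibition above the hit cutoff derived for the primary screen, cut at about 15% in these data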;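 further: 0% = RBBP9 with DMSO and 100% = wells lacking RBBP9 protein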
Starred values were filed as active, the others as inactive; · = not tested or not shown. Sampled rows, rich in hits. Any-hit rate of the full collection: about 2.2%.

SMILES | RBBP9 inh | Mcl1-Noxa inh | EBV gp42 inh | MCL1-BIM inh | Bim-Mcl-1 | Mcl1 Bid PPI | RBBP9 confirm
O=C1C(C=Nc2ccccc2O)=C(O)c2ccccc21 | -15 | -5 | -7 | 6 | -3 | -33 | ·
Cc1[nH]c2ccccc2c1C(=O)COC(=O)c1ccc[n+]([O-])c1 | 16* | 10 | -15 | 5 | · | -8 | 0
C#CCOCCOCCOCCNc1nc(N2CCN(C(=O)[C@H](Cc3ccc(O)cc3)n3cc([C@@H](N)C(C)CC)nn3)CC2)nc(N2CCN(C(=O)[C@H](Cc3cc4ccccc4[nH]3)n3cc([C@@H](N)CC(C)C)nn3)CC2)n1 (some centres not stated) | 3 | 37 | -22 | -9 | 0 | 41 | ·
O=C(NC1CC(=O)N(c2ccc3c(c2)OCCO3)C1)N1CCCCC1 (configuration not stated) | · | · | · | 6 | · | · | ·
CC(C)N(C)Cc1nnnn1CC(=O)N(C)Cc1ccc(F)cc1 | · | · | · | -3 | · | · | ·
Cc1cc[n+](CC(=O)Nc2cc(C(F)(F)F)ccc2Cl)cc1 | 18* | -7 | -5 | 5 | -3 | -5 | 4
CCN(CC)c1ccc(NC(=O)c2ccc3c(c2)c(C)c(C)n3C)cc1 | 30* | 77* | -38 | 6 | 0 | -4 | 28*
O=C1CC(N2CCN(c3ccccc3)CC2)C(=O)N1c1ccc(Cl)cc1 (configuration not stated) | · | · | · | 0 | · | · | ·
Cc1cc(O)ccc1N=Cc1c(C(F)(F)F)[nH][nH]c1=O | 39* | 9 | 5 | 16 | 0 | -40 | 14
COc1ccc(-c2cc(C(=O)Nc3c(F)cc(F)cc3Br)no2)cc1 | · | · | · | 5 | · | · | ·
Cc1noc(C)c1S(=O)(=O)Nc1ccc(C(=O)N2CCc3ccccc3C2)cc1 | 2 | 9 | -10 | -1 | -4 | -15 | ·
OCCN1CCN(c2nc(NCc3ccco3)c3ccccc3n2)CC1 | 4 | 51* | -12 | -4 | -1 | 1 | ·
Cc1[nH][nH]c(=O)c1N=Nc1ccc(S(N)(=O)=O)cc1 | · | · | · | 2 | · | · | ·
FC(F)(F)c1ccc(-c2nnc(-c3ccccn3)c(-c3ccccn3)n2)nc1 | 17* | -21 | -7 | -5 | · | -17 | 3
Nc1nc(-c2ccco2)c(-c2ccco2)s1 | 17* | 42 | -13 | 25 | -3 | -35 | 10
Cc1cc(C(=O)N/N=C/c2ccc(O)c(O)c2O)c(C)n1-c1ccccc1 | 18* | 73* | 1 | · | 2 | -114 | 73*
CCN(CC)C(=O)C(=O)c1cccn1-c1ccccc1C#N | 21* | 6 | 2 | 1 | 1 | -28 | 7
CCC[N+]1(CC#CC(O)(c2ccccc2)C2CCCCC2)CCCCC1 (configuration not stated) | 15* | 3 | -30 | -3 | · | -6 | 39*
CCOC(=O)c1c(C)n(C)c2cc(Br)c(O)c(O)c12 | 17* | 25 | -15 | 6 | · | -12 | 31*
C[C@@H]1Cc2c(O)c(O)cc(O)c2C(=O)O1 | · | 15 | -1 | 6 | · | -99 | ·
CN(C(=O)CN1CCN(c2cnn(-c3ccccc3)c(=O)c2Cl)CC1)C1CCS(=O)(=O)C1 (configuration not stated) | · | · | · | -5 | · | · | ·
O=C(NN1C(=O)/C(=C/C=C/c2ccco2)SC1=S)c1ccccc1O | 23* | 101* | -12 | 38 | · | 60* | 15*
CCn1c(SCC(=O)N2CCC(C)CC2)nnc1-c1ccco1 | · | · | · | 1 | · | · | ·
COc1ccc(NC(=S)NCc2ccco2)c(OC)c1 | 17* | 2 | -20 | 7 | -3 | -79 | 9
C[C@@]12C(=O)N(Cc3ccccc3)CC(=O)N1[C@H]1c3ccccc3OC[C@@H]1[C@@H]2c1ccccc1 | · | · | · | 2 | · | · | ·
SMILES | RBBP9 inh | Mcl1-Noxa inh | EBV gp42 inh | MCL1-BIM inh | Bim-Mcl-1 | Mcl1 Bid PPI | RBBP9 confirm
COc1cc(/C=N/Nc2ccc(F)cc2F)cc(OC)c1O | 17* | 62* | -23 | 26 | 9 | -76 | 53*
O=C(O)c1ccc(NC2=Nc3cccc4cccc2c34)cc1 | 15* | 8 | -8 | · | · | 4 | 5
CN1CCc2c(sc3c2C(=O)NC(c2ccco2)N3)C1 (configuration not stated) | 4 | 24 | -23 | 40 | -1 | -24 | ·
CCOc1ccccc1NC(=O)Cn1nnc(C(=O)NCc2ccc3c(c2)OCO3)c1N | · | · | · | -4 | · | · | ·
CCC(C(=O)OC)n1cnc2c(nnn2-c2ccc(F)cc2)c1=O (configuration not stated) | · | · | · | -1 | · | · | ·
CCOc1ccc(S(=O)(=O)Nc2cc(Sc3ncn[nH]3)c3oc(=O)sc3c2)cc1 | 22* | 23 | -1 | 10 | -3 | -73 | 20*
O=C(c1cc2ccccn2n1)N1CCCC1 | -6 | 14 | -12 | · | -2 | -18 | ·
Cc1cc(O)ccc1Nc1nc2ccccc2nc1Nc1ccc(O)cc1C | 21* | 68* | 22 | -9 | 0 | 9 | 11
CC(=O)N1CCN(Cc2nc3cc(NC(=O)NC4CCCCC4)ccc3n2C)CC1 | 3 | 18 | 1 | 10 | 0 | -42 | ·
Cc1cccc(/C=N/NC(=O)CC(=O)NCCc2ccccc2)c1 | · | · | · | 4 | · | · | ·
O=C(c1ccccc1)N1CCN(c2ccc([N+](=O)[O-])cc2-n2cccc2)CC1 | 14* | -4 | -1 | 5 | · | -24 | 1
COc1ccccc1-n1nnnc1SCC(=O)NC1CCCCC1 | · | · | · | 4 | · | · | ·
Cc1ccn2c(Nc3ccc4c(c3)OCO4)c(-c3ccc(O)cc3)nc2c1 | 17* | 51* | 18 | 9 | · | -98 | 28*
COc1ccc2c(c1)CC(C1(O)C(=O)Nc3ccccc31)C2=O (configuration not stated) | 19* | 3 | -6 | 4 | 0 | 1 | 2
NC1=NC(=O)CC(C(=O)NCc2ccccc2)S1 (configuration not stated) | 14* | 9 | -4 | 9 | 0 | -41 | 9
CN1CCC(=O)N(CCSc2ccccc2)CC1 | · | · | · | -4 | · | · | ·
